Bioassay records as filed in PubChem BioAssay.
Rows were chosen to be rich in hits. Some 4% of all compounds tested hit in one or more screens of this group.
PHOSPHO1 inh = PHOSPHO1 (human) inhibition. AID 1565. Q8TCT1. actives 1.1% (n = 290,000). inhibition, % at 13.3 µM. recombinant PHOSPHO1, absorbance phosphatase assay; in the data active = inhibition above about 60%
KCNQ1 block = blocks the human KCNQ1 potassium channel; P51787; B-score at 10 µM; CHO-K1 KCNQ1, FluxOR thallium flux fluorescence; hits give high values; actives 1.3% (n = 310,000);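 active = compounds whose thallium flux B-score, printed positive for inhibition, exceeds three library SD while starting fluorescence stays within three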;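 note: channel opened by potassium depolarization with thallium stimulus after 20 min compound exposure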
hERG rescue = hERG (human) protection from proarrhythmic block. Q12809. CHO-hERG, FluxOR thallium flux, dofetilide IC70 present. activation (rescue from dofetilide block), less the hit threshold, % at 10 µM. actives 0.51% (n = 310,000);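 active = activation above the mean of controls blocked by dofetilide plus 5 SD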;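 note: thallium influx through hERG after potassium depolarization seen as dye fluorescence rise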
KCNQ1 act = potentiators or activators of human KCNQ1 potassium channel; CHO-K1 KCNQ1, thallium flux FluxOR fluorescence; hits give high values; actives 0.35% (n = 310,000); AID 2648; B-score at 10 µM;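 active = fluorescence ratio B-score, a plate-corrected score, at least three library SD, with initial intensity B-score within 5 SD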
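Schedule – 37 °C overnight plating, 90-min dark dye load, 20-min compound pretreatment · System – stable KCNQ1 CHO-K1 line · Probe or stimulus – thallium- and potassium-containing depolarizing buffer · Measured by – kinetic FluxOR fluorescence, 10 s baseline plus 110 s post-stimulus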
KCNK3 block = human KCNK3 channel inhibition, primary screen; O14649; CHO-KCNK3 thallium flux, FluxOR fluorescence; hits give low values; B-score at 10 µM; actives 0.84% (n = 340,000); AID 602410;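 active = B-score under library mean minus 4 SD, starting fluorescence ratio at most library mean plus 5 SD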;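 note: more negative B-score means stronger inhibition of thallium flux through KCNK3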
KCNK9 block = human KCNK9 channel inhibition | Q9NPC2 | HEK293 KCNK9, FluxOR thallium flux fluorescence; hits give low values | B-score at 10 µM | actives 1.2% (n = 310,000) | AID 488922;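 active = ratio B-score over 3 SD below the library mean, with starting fluorescence within 5 SD of its mean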;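 note: negative B-score means less thallium flux so channel inhibition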
KCNQ1 inh valid = reconfirmed blocker of the human KCNQ1 potassium channel. shares compounds with KCNQ1 block. KCNQ1 cell line, FluxOR thallium flux fluorescence. inhibition, % at 10 µM. actives 93% (n = 1,600);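 active = primary screen active, with duplicate mean exceeding buffer control mean plus 3 SD of buffer wells, cut at about 28% in these data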;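 note: 0% = buffer control ratio and 100% = XE991 inhibitor control ratio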
CHO Tl flux = KCNQ1 inhibitor counter-screen hit in parental CHO cells; fluorescence ratio (Tl flux) at 10 µM; parental CHO-K1, FluxOR thallium flux fluorescence ratio; hits give low values; zero means no signal rise above baseline; shares compounds with KCNQ1 block; actives 21% (n = 1,600); AID 588366;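 active = mean of duplicate thallium-flux fluorescence ratios in parental host cells more than 5 SD below the buffer control mean, cut at about 0.38 in these data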;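 note: ratio is peak minus minimum fluorescence divided by baseline fluorescence; actives read low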
KCNQ1 APC inh = human KCNQ1 inhibition validated by electrophysiology | actives 20% (n = 490) | shares compounds with KCNQ1 block | calls only at 10 µM | KCNQ1-CHO cells, automated patch clamp current | AID 624120;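 active = KCNQ1 current drop exceeding 3 SD of negative control wells, seen in both duplicate runs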;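 note: steady state current during a 2 s step from -80 to +40 mV; negative values mean current inhibition and positive values mean potentiation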
KCNQ2 spec = KCNQ1 inhibitor that also blocks rat KCNQ2 channel. shares compounds with KCNQ1 block. actives 71% (n = 1,600). inhibition, % at 10 µM. AID 651746. KCNQ2 cells, FluxOR thallium flux fluorescence;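 active = mean percent inhibition of the KCNQ2 thallium signal more than 5 SD above the buffer-only control wells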;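 note: KCNQ2 expressed in CHO cells; 0% = buffer control wells and 100% = XE-991 inhibitor control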
KCNQ1 KCNE1 spec = human KCNQ1/KCNE1 inhibition in KCNQ1 specificity screen; shares compounds with KCNQ1 block; KCNQ1/KCNE1 cells, FluxOR thallium flux fluorescence; inhibition, % at 10 µM; actives 77% (n = 1,600); AID 652147;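 active = mean percent inhibition of duplicate wells above the buffer-only control mean plus 3 SD of those controls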;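 note: 0% = buffer only wells and 100% = XE-991 inhibitor control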
KCNK9 block conf = confirmation of human KCNK9 potassium channel inhibitors. shares compounds with KCNK9 block. AID 492992. inhibition, % at 10 µM. actives 43% (n = 4,900). HEK293 KCNK9 cells, FluxOR thallium flux fluorescence;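 active = thallium signal inhibited by more than 5 SD of the compound-free buffer control wells, on both duplicate plates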;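 note: 0% = assay buffer control wells without compound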
Kir2-1 spec = mouse Kir2.1 off-target activity of KCNK9 modulators; shares compounds with KCNK9 block; actives 4% (n = 4,900); Kir2.1 cells, FluxOR thallium flux fluorescence; AID 492993; inhibition, % at 10 µM;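 active = thallium signal drop more than 5 SD beyond the mean of the no-compound control wells, seen in both duplicate plates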;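 note: signal is fluorescence rise after thallium addition divided by baseline fluorescence; plate controls were assay buffer only for no effect and full block by chlorpromazine control for full effect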
Target sequence (P35561 whole entry, looked up): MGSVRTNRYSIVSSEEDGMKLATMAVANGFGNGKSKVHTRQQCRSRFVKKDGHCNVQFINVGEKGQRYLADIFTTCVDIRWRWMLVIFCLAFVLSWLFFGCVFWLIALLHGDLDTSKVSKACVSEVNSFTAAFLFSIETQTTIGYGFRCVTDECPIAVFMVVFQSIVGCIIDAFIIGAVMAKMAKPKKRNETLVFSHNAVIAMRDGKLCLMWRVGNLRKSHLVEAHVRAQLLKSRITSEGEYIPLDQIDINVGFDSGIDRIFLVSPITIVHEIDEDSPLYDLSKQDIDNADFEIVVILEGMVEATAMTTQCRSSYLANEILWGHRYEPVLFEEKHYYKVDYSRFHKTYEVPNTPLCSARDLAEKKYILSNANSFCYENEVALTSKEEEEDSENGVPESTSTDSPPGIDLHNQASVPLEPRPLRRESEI
KCNK9 uninduced = second check of KCNK9 modulator effects in non-induced HEK293 cells | shares compounds with KCNK9 block | FluxOR thallium flux | inhibition, % at 10 µM | actives 40% (n = 4,900);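 active = thallium signal drop beyond 5 SD of the untreated control mean, on both duplicate plates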;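 note: plate controls were buffer only IC0 wells for no effect and SID17386958 at its maximal inhibitory level for full effect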
KCNK3 inh conf = human KCNK3 channel inhibition, confirmation assay; shares compounds with KCNK3 block; CHO-KCNK3 thallium flux, FluxOR fluorescence; 0% buffer, 100% carvedilol maximal block; ratio percent of control, % at 10 µM; actives 99% (n = 2,400); AID 651638;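 active = ratio percent of control, averaged over triplicates, above buffer control mean plus 5 SD, cut at about 64% in these data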;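 note: ratio is the fluorescence rise from min to max over baseline after thallium stimulus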
KCNK3 uninduced = KCNK3 inhibitor counter-screen hit in non-induced cells. shares compounds with KCNK3 block. non-induced KCNK3 parental cells, FluxOR thallium flux; hits give low values. thallium flux ratio (lower = more inhibition) at 10 µM. actives 40% (n = 2,400);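 active = thallium flux ratio, averaged over three wells, more than 5 SD below the buffer control mean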;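 note: host cells are CHO cells without KCNK3 induction; ratio is peak minus trough fluorescence over baseline then normalized to buffer controls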
Starred values were filed as active, the others as inactive; i = inactive; x = no result shown.

SMILES	PHOSPHO1 inh	KCNQ1 block	hERG rescue	KCNQ1 act	KCNK3 block	KCNK9 block	KCNQ1 inh valid	CHO Tl flux	KCNQ2 spec	KCNQ1 KCNE1 spec	KCNK9 block conf	Kir2-1 spec	KCNK9 uninduced	others
COc1ccccc1OCC(=O)N1CCCC(N2CCN(c3ccc(F)cc3)CC2)C1 (stereo not given)	-11.0	i	-3.5	i	i	i	x	x	x	x	i	i	i
CCOC(=O)c1ccccc1C(=O)OCC	x	i	-4.5	i	i	i	x	x	x	x	x	x	x
O=C(COc1ccccc1)c1cn(Cc2ccccc2)c2ccccc12	23.7	i	-8.7	i	i	-10.1*	x	x	x	x	52.0%*	i	53.0%*
O=c1[nH]c(=S)[nH]c(O)c1N=Nc1cccc(S(=O)(=O)N2CCOCC2)c1	-22.6	i	-6.3	i	i	i	x	x	x	x	x	x	x
COc1ccc(OCC(=O)N2CCCC(N3CCN(c4ccccc4C)CC3)C2)cc1 (stereo not given)	40.8	i	-12.8	i	i	i	x	x	x	x	i	i	i
Oc1ccccc1CN(CCc1ccccc1)Cc1ccccc1	28.7	9*	-9.1	i	-8.93*	-7.93*	108.0*	0.386	97.3%*	129.5%*	x	x	x	KCNQ1 APC inh=i;KCNK3 inh conf=120.0*;KCNK3 uninduced=0.135*
O=C(c1ccco1)c1cn(Cc2ccccc2Cl)c2ccccc12	14.4	7*	-5.6	i	i	-7.54*	91.0*	0.384	102.3%*	152.5%*	x	x	x	KCNQ1 APC inh=i
Cc1ccc(OCC(=O)N2CCCC(N3CCN(c4ccc(F)cc4)CC3)C2)cc1 (stereo not given)	34.1	i	-14.7	i	i	i	x	x	x	x	x	x	x
Clc1ccc(OCC#CCN2CCCC2)cc1	-8.4	i	-5.8	i	i	i	x	x	x	x	x	x	x
CC1=NN(Cc2c[nH]c3ccccc23)C(C)(C)C1	3.5	i	-2.9	i	i	i	x	x	x	x	x	x	x
CCn1cc(C(=O)N2CCCCC2)c2ccccc21	8.1	i	-0.5	i	i	i	x	x	x	x	x	x	x
